Measurements published in ChEMBL document CHEMBL1137561 (J Med Chem, 2007).

Experiments:
[1] = tested on: Human immunodeficiency virus 1; test: Antiviral activity against HIV1 with reverse transcriptase K103N mutation in MT4 cells assessed as inhibition of viral induced cytopathic effect by MTT method; assay type: functional, organism-based; details: Human immunodeficiency virus 1, MT4
In short: (§1)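 MT-4 cells infected with the HIV-1 NNRTI-resistant mutant strain. Viable cells scored at day 5 post-infection by the MTT tetrazolium colorimetric method. […] Values are means ± SD from at least two experiments.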

[2] = tested on: Human immunodeficiency virus 1; test: Antiviral activity against HIV1 with reverse transcriptase Y181C mutation in MT4 cells assessed as inhibition of viral induced cytopathic effect by MTT method; assay type: functional, organism-based; details: Human immunodeficiency virus 1, MT4; in short: as §1
[3] = tested on: Human immunodeficiency virus 1; test: Antiviral activity against HIV1 with reverse transcriptase Y188L mutation in MT4 cells assessed as inhibition of viral induced cytopathic effect by MTT method; assay type: functional, organism-based; details: Human immunodeficiency virus 1, MT4
In short: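 MT-4 cells infected with the HIV-1 NNRTI-resistant mutant strain. Viable cells scored at day 5 post-infection by the MTT tetrazolium colorimetric method. Values are means ± SD from at least two experiments.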

[4] = Cytotoxicity against MT4 cells after 4 days by MTT method; assay type: cell-based; details: human
In short: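 Mock-infected (noninfected) MT-4 cells, run in parallel with the antiviral test. Viable cells read by the MTT tetrazolium colorimetric method. […] Means ± SD from at least two experiments. The top concentration was limited where compounds precipitated in the culture medium.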

[5] = Selectivity index, ratio of CC50 for MT4 cells to EC50 for HIV1 NL43 infected MT4 cells; assay type: functional
[6] = tested on: Human immunodeficiency virus 1; test: Antiviral activity against HIV1 with reverse transcriptase IRLL98 mutation in MT4 cells assessed as inhibition of viral induced cytopathic effect by MTT method; assay type: functional, organism-based; details: Human immunodeficiency virus 1, MT4
[7] = Resistance index, Ratio of EC50 for drug-resistant HIV1 with RT Y181C mutation in MT4 cells to EC50 for HIV1 NL43 in MT4 cells
[8] = Resistance index, Ratio of EC50 for drug-resistant HIV1 with RT IRLL98 mutation in MT4 cells to EC50 for HIV1 NL43 in MT4 cells
[9] = tested on: Human immunodeficiency virus 1; test: Antiviral activity against HIV1 NL43 in MT4 cells assessed as inhibition of viral induced cytopathic effect after 5 days by MTT method; details: Human immunodeficiency virus 1, NL43, MT4, 120 h
[10] = Inhibition of HIV1 reverse transcriptase Y1811 mutant; design: species or system Human immunodeficiency virus 1
In short: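 Recombinant HIV-1 RT Y181I mutant, purified to >95%, 10 min preincubation with inhibitor. Radioactive nucleotide incorporation into poly(rA)/oligo(dT) 10:1 was followed at varied nucleotide substrate levels, sampling every 2 min for initial velocities. Inhibitor spanned 0.2–5 Ki. Ki came from Lineweaver-Burk and Dixon plots. Means ± SD of at least three experiments.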

[11] = target: Human immunodeficiency virus type 1 reverse transcriptase (Human immunodeficiency virus 1, UniProt Q72547, V106A); test: Inhibition of HIV1 reverse transcriptase V106A mutant
[12] = Resistance index, Ratio of EC50 for drug-resistant HIV1 with RT K103N mutation in MT4 cells to EC50 for HIV1 NL43 in MT4 cells
[13] = target: Human immunodeficiency virus type 1 reverse transcriptase (Human immunodeficiency virus 1, UniProt Q72547); test: Inhibition of wild type HIV1 3B reverse transcriptase
[14] = target: Human immunodeficiency virus type 1 reverse transcriptase (Human immunodeficiency virus 1, UniProt Q72547, K103N); test: Inhibition of HIV1 reverse transcriptase K103N mutant
[15] = target: Human immunodeficiency virus type 1 reverse transcriptase (Human immunodeficiency virus 1, UniProt Q72547, L100I); test: Inhibition of HIV1 reverse transcriptase L100I mutant
[16] = target: Human immunodeficiency virus type 1 reverse transcriptase (Human immunodeficiency virus 1, UniProt Q72547, Y188L); test: Inhibition of HIV1 reverse transcriptase Y188L mutant

Structure (SMILES) | EC50 [1] [µM] | EC50 [2] [µM] | EC50 [3] [µM] | CC50 at 96 h [4] [µM] | Ratio CC50/EC50 [5] | EC50 [6] [µM] | Ratio EC50 [7] | Ratio EC50 [8] | EC50 [9] [µM] | further results
CC1CCN(c2nc(Cc3c(F)cccc3F)cc(=O)[nH]2)CC1 | > 10 | 1.29 | > 10 | > 78 | >2229 | 4.6 | 37 | 131 | 0.035 | –
CCN(CC)c1nc(Cc2c(F)cccc2F)c(C)c(=O)[nH]1 | – | – | – | > 81 | >2700 | – | – | – | 0.03 | –
Cc1ccnc2c1NC(=O)c1cccnc1N2C1CC1 [NEVIRAPINE] | 1.8 | 0.87 | – | > 7 | – | 9.9 | – | – | 0.08 | Ki [10]: 35 µM
CCCN(CCC)c1nc(Cc2c(F)cccc2F)cc(=O)[nH]1 | – | – | – | > 78 | >44 | – | – | – | 1.78 | –
CC1CCCCN1c1nc(Cc2c(F)cccc2F)cc(=O)[nH]1 (stereo unspecified) | > 10 | 1.14 | > 10 | > 78 | >729 | 3 | 11 | 28 | 0.107 | –
Cc1c(Cc2c(F)cccc2N2CCCC2)nc(N2CCCC2)[nH]c1=O | – | – | – | > 70 | >113 | – | – | – | 0.62 | Ki [11]: 0.5 µM
CCCN(CCC)c1nc(Cc2c(F)cccc2F)c(C)c(=O)[nH]1 | – | – | – | > 74 | >35 | – | – | – | 2.09 | –
O=c1cc(Cc2c(F)cccc2F)nc(N2CCC3(CC2)OCCO3)[nH]1 | – | – | – | > 69 | >31 | – | – | – | 2.22 | –
Cc1c(Cc2c(F)cccc2F)nc(N2CCC3(CC2)OCCO3)[nH]c1=O | – | – | – | > 66 | >101 | – | – | – | 0.65 | –
CCN(C)c1nc(Cc2c(F)cccc2F)cc(=O)[nH]1 | > 10 | 0.5 | > 10 | > 89 | >6846 | 2 | 38 | 154 | 0.013 | –
Cc1c(C(C)c2ccccc2F)nc(N(C)C)[nH]c1=O (stereo unspecified) | – | – | – | 44 | 7333 | – | – | – | 0.006 | –
Cc1c(Cc2c(F)cccc2F)nc(N2CCCCCC2)[nH]c1=O | > 10 | 0.57 | > 10 | > 75 | >1500 | 1.7 | 11 | 34 | 0.05 | Ki [11]: 0.5 µM
CC1CCCN(c2nc(Cc3c(F)cccc3F)cc(=O)[nH]2)C1 (stereo unspecified) | > 10 | 0.43 | > 10 | > 78 | >2437 | 1.8 | 13 | 56 | 0.032 | –
CCCN(C)c1nc(C(C)c2c(F)cccc2F)cc(=O)[nH]1 (stereo unspecified) | 0.08 | 0.05 | > 10 | > 81 | >135000 | 0.15 | – | 250 | 0.0006 | Fold change [12]: 133; Fold change [7]: 83
Cc1c(Cc2c(F)cccc2F)nc(N2CCCCC2C)[nH]c1=O (stereo unspecified) | > 10 | 0.14 | > 10 | 75 | 8333 | 1.4 | 16 | 156 | 0.009 | –
O=c1cc(Cc2c(F)cccc2F)nc(N2CCCC2)[nH]1 | > 10 | > 10 | > 10 | > 86 | >925 | > 10 | – | – | 0.093 | –

Structure (SMILES) | EC50 [1] [µM] | EC50 [2] [µM] | EC50 [3] [µM] | CC50 at 96 h [4] [µM] | Ratio CC50/EC50 [5] | EC50 [6] [µM] | Ratio EC50 [7] | Ratio EC50 [8] | EC50 [9] [µM] | further results
O=c1cc(Cc2c(F)cccc2N2CCCC2)nc(N2CCCC2)[nH]1 | – | – | – | > 73 | >103 | – | – | – | 0.71 | –
O=C1Nc2ccc(Cl)cc2C(C#CC2CC2)(C(F)(F)F)O1 (single isomer, unassigned) [EFAVIRENZ] | 0.09 | 0.006 | 0.23 | > 0.3 | – | 0.08 | – | – | – | –
Cc1c(Cc2c(F)cccc2F)nc(N2CCCC2)[nH]c1=O | > 10 | 5.15 | > 10 | > 82 | >2562 | > 10 | 161 | – | 0.032 | –
Cc1c(C(C)c2c(Cl)cccc2Cl)nc(N(C)C)[nH]c1=O (stereo unspecified) | – | – | – | 35 | 1167 | – | – | – | 0.03 | –
O=c1cc(Cc2c(F)cccc2F)nc(N2CCOCC2)[nH]1 | > 10 | > 10 | > 10 | > 81 | >384 | > 10 | – | – | 0.211 | Ki [13]: 0.7 µM; Ki [14]: > 20 µM; Ki [15]: 15 µM; Ki [11]: 2.9 µM; Ki [10]: > 20 µM; Ki [16]: > 20 µM
Cc1c(C(C)c2c(F)cccc2F)nc(N2CCCC2)[nH]c1=O (stereo unspecified) | 0.155 | 0.071 | > 10 | > 78 | >39000 | 0.2 | 35 | 100 | 0.002 | Ratio EC50 [12]: 77
CC(C)N(C)c1nc(Cc2c(F)cccc2F)cc(=O)[nH]1 | > 10 | 0.03 | > 10 | 85 | 10625 | 0.18 | 4 | 22 | 0.008 | –
CCCN(C)c1nc(Cc2c(F)cccc2F)cc(=O)[nH]1 | – | – | – | 85 | 9444 | – | – | – | 0.009 | –
O=c1cc(Cc2c(F)cccc2F)nc(N2CCCCCC2)[nH]1 | > 10 | 0.43 | > 10 | > 78 | >3545 | 1.4 | 19 | 64 | 0.022 | –
O=c1cc(Cc2c(F)cccc2F)nc(-n2cccc2)[nH]1 | – | – | – | > 87 | >5 | – | – | – | 17.3 | –
Cc1c(C(C)c2c(F)cccc2F)nc(N2CCCCCC2)[nH]c1=O (stereo unspecified) | – | – | – | > 72 | >8000 | – | – | – | 0.009 | –
Cc1c(Cc2c(F)cccc2F)nc(N2CCC(C)CC2)[nH]c1=O | > 10 | – | > 10 | > 75 | >750 | > 10 | – | – | 0.1 | Ki [11]: 0.5 µM
Cc1c(Cc2c(F)cccc2F)nc(N(C)c2ccccc2)[nH]c1=O | – | – | – | > 73 | >849 | – | – | – | 0.086 | –
CCN(CC)c1nc(Cc2c(F)cccc2F)cc(=O)[nH]1 | – | – | – | > 85 | >639 | – | – | – | 0.133 | –
Cc1c(Cc2c(F)cccc2F)nc(N2CCCC(C)C2)[nH]c1=O (stereo unspecified) | > 10 | 0.57 | > 10 | > 75 | >4167 | 2.1 | 32 | 117 | 0.018 | –
